Data on 14 molecules can be found in ChEMBL document CHEMBL3414542, “Design and synthesis of celastrol derivatives as anticancer agents” (Eur J Med Chem, 2015).

Data set [1] has as its target Telomerase reverse transcriptase (Homo sapiens, UniProt O14746). Nature of the data set: Inhibition of telomerase in human MGC803 cell extracts after 24 hrs by TRAP-PCR-ELISA. Details: species or system MGC-803. The essentials: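 MGC-803 cells were grown in DMEM with 10% FBS, streptomycin and penicillin at 37 °C, 5% CO2, and 5 × 10^4 cells were seeded and allowed to adhere. Cells were exposed to staurosporine and test agents (60 to 0.0821 […] series) for 24 h, then scraped, washed, lysed in RIPA buffer on ice for 30 min, and spun at 12,000 g for 20 min at 4 °C. Extract (2 µL) was run in a TRAP-PCR-ELISA with anti-DIG peroxidase detection and read at 490 nm. Values are mean ± SD.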

Data set [2] can be described thus: Octanol-water partition coefficient, log P of the compound by shake-flask method. The data set is classed as physicochemical. The method in brief:
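Shake-flask method: the solute was dissolved in octanol and water and its concentration in each phase was measured by HPLC. Log P is the logarithm of the octanol/aqueous concentration ratio.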

Data set [3] can be described thus: Anticancer activity against human SMMC7721 cells assessed as cell survival after 48 hrs by MTT assay. The data set is classed as functional, cell-based. As to conditions: SMMC-7721, 48 h. The method in brief: (§1)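 MTT colorimetric assay. MTT was added (4 h, 37 °C), followed by DMSO, and absorbance was read at 570 nm. IC50 is the concentration giving 50% cell survival. Values are the mean ± SD of three independent experiments in triplicate.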

Data set [4] has as its system HepG2. Nature of the data set: Anticancer activity against human HepG2 cells assessed as cell survival after 48 hrs by MTT assay. The conditions noted are these: HepG2, 48 h. The data set is classed as functional, cell-based. The method in brief:
as §1

Data set [5] deals with MGC-803. Nature of the data set: Anticancer activity against human MGC803 cells assessed as cell survival after 48 hrs by MTT assay. The data set is classed as functional, cell-based. The conditions noted are these: MGC-803, 48 h. The method in brief: as §1
Data set [6] can be described thus: Anticancer activity against human SGC7901 cells assessed as cell survival after 48 hrs by MTT assay. The data set is classed as functional, cell-based. The conditions noted are these: SGC-7901, 48 h. The method in brief:
as §1

The test system of data set [7] is HepG2. Kind of data set: Ratio of celastrol IC50 to compound IC50 for human HepG2 cells assessed as cell survival after 48 hrs by MTT assay. The data set is classed as functional.
Data set [8] has as its system MGC-803. Kind of data set: Ratio of celastrol IC50 to compound IC50 for human MGC803 cells assessed as cell survival after 48 hrs by MTT assay. The data set is classed as functional.
The test system of data set [9] is SMMC-7721. Nature of the data set: Induction of apoptosis in human SMMC7721 cells assessed […] cells at 0.5 uM after 48 hrs by annexin V/PI staining based flow cytometry (reference value: 0.434%). The data set is classed as functional. The conditions noted are these: SMMC-7721, 48 h, read-out: Activity.
In data set [10] the test system is SMMC-7721. Kind of data set: Induction of apoptosis in human SMMC7721 cells assessed as normal cells at 0.5 uM after 48 hrs by annexin V/PI staining based flow cytometry (reference value: 98%). The data set is classed as functional.
Data set [11] relates to SMMC-7721. Nature of the data set: Induction of apoptosis in human SMMC7721 cells assessed as non-viable cells at 0.5 uM after 48 hrs by annexin V/PI staining based flow cytometry (reference value: 1.56%). The data set is classed as functional.
The subject of data set [12] is SMMC-7721. Nature of the data set: Induction of apoptosis in human SMMC7721 cells assessed as necrotic cells at 0.5 uM after 48 hrs by annexin V/PI staining based flow cytometry (reference value: 0%). The data set is classed as functional.

Sequence of Telomerase reverse transcriptase (O14746 whole entry): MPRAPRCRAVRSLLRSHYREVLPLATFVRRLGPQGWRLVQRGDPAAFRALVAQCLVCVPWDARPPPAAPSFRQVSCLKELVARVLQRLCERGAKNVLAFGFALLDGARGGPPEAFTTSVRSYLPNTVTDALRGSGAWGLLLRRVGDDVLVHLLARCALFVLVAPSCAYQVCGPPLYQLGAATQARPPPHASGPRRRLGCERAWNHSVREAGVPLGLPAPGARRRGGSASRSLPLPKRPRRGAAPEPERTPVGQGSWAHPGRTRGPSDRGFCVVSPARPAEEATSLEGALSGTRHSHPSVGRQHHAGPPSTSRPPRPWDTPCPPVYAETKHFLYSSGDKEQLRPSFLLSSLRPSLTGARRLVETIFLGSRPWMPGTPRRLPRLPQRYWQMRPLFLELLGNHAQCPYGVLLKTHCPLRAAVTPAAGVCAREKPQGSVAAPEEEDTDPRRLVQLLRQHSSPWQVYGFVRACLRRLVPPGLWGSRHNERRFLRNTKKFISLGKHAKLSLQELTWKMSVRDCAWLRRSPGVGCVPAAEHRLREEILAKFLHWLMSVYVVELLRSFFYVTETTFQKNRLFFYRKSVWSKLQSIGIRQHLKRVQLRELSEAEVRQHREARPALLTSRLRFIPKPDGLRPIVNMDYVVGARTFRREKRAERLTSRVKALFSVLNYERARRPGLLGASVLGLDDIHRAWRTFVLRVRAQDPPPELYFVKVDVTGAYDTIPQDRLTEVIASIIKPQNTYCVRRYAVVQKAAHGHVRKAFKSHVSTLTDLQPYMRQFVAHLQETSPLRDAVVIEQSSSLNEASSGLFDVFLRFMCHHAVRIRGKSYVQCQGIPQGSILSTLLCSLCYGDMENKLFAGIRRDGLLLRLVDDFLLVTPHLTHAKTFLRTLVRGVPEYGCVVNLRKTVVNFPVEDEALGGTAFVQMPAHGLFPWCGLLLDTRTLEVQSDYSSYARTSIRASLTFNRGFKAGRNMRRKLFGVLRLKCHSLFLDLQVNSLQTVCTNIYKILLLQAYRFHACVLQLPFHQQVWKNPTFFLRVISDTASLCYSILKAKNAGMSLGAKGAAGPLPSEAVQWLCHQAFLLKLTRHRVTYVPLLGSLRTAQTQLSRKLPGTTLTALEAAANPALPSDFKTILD

In the case of `C/C(=C\C(=O)Nc1ccccc1C(=O)O)c1ccc2ccccc2c1`, the IC50 in [1] worked out at 0.41 µM.

Regarding `CC1=C(O)C(=O)C=C2C1=CC=C1[C@@]2(C)CC[C@@]2(C)[C@@H]3C[C@](C)(C(=O)O)CC[C@]3(C)CC[C@]12C` [CELASTROL], the lipophilicity (logP) in data set [2] came to 4.38. The IC50 was found to be 0.58 µM in data set [3]; 0.78 µM in [1]; 4.01 µM with HepG2 [4]; 1.55 µM in the data set on MGC-803 [5]; 0.15 µM in [6].

For `CCCCNC(=O)[C@]1(C)CC[C@]2(C)CC[C@]3(C)C4=CC=C5C(=CC(=O)C(O)=C5C)[C@]4(C)CC[C@@]3(C)[C@@H]2C1`, the IC50 in data set [3] turned out to be 6.88 µM; with HepG2 [4], 3.07 µM; in the data set on MGC-803 [5], 3.55 µM; in data set [6], 4.9 µM.

In [2], `CC1=C(O)C(=O)C=C2C1=CC=C1[C@@]2(C)CC[C@@]2(C)[C@@H]3C[C@](C)(C(=O)NCC(C)O)CC[C@]3(C)CC[C@]12C` (stereo partly specified) yielded a logP of 3.49. The IC50 in data set [3] was 0.61 µM; in [1], 0.34 µM; in the data set on HepG2 [4] it was 0.28 µM; in the data set with MGC-803 [5], 1.22 µM; in [6] it was 0.1 µM. The “Ratio IC50” value with HepG2 [7] is given as 14.3; with MGC-803 [8], 1.3.

`CNC(=O)[C@]1(C)CC[C@]2(C)CC[C@]3(C)C4=CC=C5C(=CC(=O)C(O)=C5C)[C@]4(C)CC[C@@]3(C)[C@@H]2C1` gave a logP in data set [2] of 3.96. Moreover, the IC50 stood at 7.62 µM in data set [3]; 15.1 µM in [1]; 10.6 µM with HepG2 [4]; 24.1 µM in the data set with MGC-803 [5]; 9.38 µM in data set [6].

For `CC1=C(O)C(=O)C=C2C1=CC=C1[C@@]2(C)CC[C@@]2(C)[C@@H]3C[C@](C)(C(=O)N4CCOCC4)CC[C@]3(C)CC[C@]12C`, in data set [2], the logP stood at 3.8. In addition, the IC50 in [3] was found to be 10.7 µM; in data set [1], 8.01 µM; with HepG2 [4] it was 22.7 µM; in the data set with MGC-803 [5], 30.7 µM; in data set [6], 8.74 µM.

With `CC1=C(O)C(=O)C=C2C1=CC=C1[C@@]2(C)CC[C@@]2(C)[C@@H]3C[C@](C)(C(=O)N4CCN(CCN(C)C)CC4)CC[C@]3(C)CC[C@]12C`, the logP in data set [2] was 3.95. Further, the half-maximal inhibitory concentration (IC50) worked out at 2.58 µM in data set [3]; 1.41 µM in [1]; 5.21 µM with HepG2 [4]; 1 µM in the data set with MGC-803 [5]; 1.33 µM in data set [6].

In turn, `CC1=C(O)C(=O)C=C2C1=CC=C1[C@@]2(C)CC[C@@]2(C)[C@@H]3C[C@](C)(C(=O)N(C)C)CC[C@]3(C)CC[C@]12C` showed a logP in [2] of 4.2. In addition, the IC50 in data set [3] came out at 20 µM; in data set [1] it was 21 µM; in the data set on HepG2 [4] it was 11.2 µM; with MGC-803 [5], 6.3 µM; in [6], 10.5 µM.

With `CC1=C(O)C(=O)C=C2C1=CC=C1[C@@]2(C)CC[C@@]2(C)[C@@H]3C[C@](C)(C(=O)N4CCN(CCO)CC4)CC[C@]3(C)CC[C@]12C`, the logP in [2] amounted to 3.44. Besides, the IC50 in [3] was 1.84 µM; in [1], 2.01 µM; with HepG2 [4], 8.7 µM; in the data set with MGC-803 [5] it was 10.3 µM; in [6] it was 3.81 µM.

In turn, `CCOC(=O)[C@]1(C)CC[C@]2(C)CC[C@]3(C)C4=CC=C5C(=CC(=O)C(O)=C5C)[C@]4(C)CC[C@@]3(C)[C@@H]2C1` gave a logP in data set [2] of 4.98. Also, the IC50 was 9.28 µM in data set [3]; 18.6 µM in data set [1]; 15.2 µM in the data set on HepG2 [4]; 12 µM in the data set on MGC-803 [5]; 11.5 µM in [6].

In [2], `CC1=C(O)C(=O)C=C2C1=CC=C1[C@@]2(C)CC[C@@]2(C)[C@@H]3C[C@](C)(C(=O)N4CCN(CCN5CCOCC5)CC4)CC[C@]3(C)CC[C@]12C` gave a logP of 3.5. Further, the IC50 was found to be 12.3 µM in data set [3]; 15.2 µM in data set [1]; 16.4 µM in the data set with HepG2 [4]; 13.4 µM in the data set with MGC-803 [5]; 8.1 µM in data set [6].

On to `O=c1[nH]cc(F)c(=O)[nH]1` [FLUOROURACIL], for which the IC50 is 4.87 µM in data set [3], 5.86 µM in the data set on HepG2 [4], 3.58 µM with MGC-803 [5] and 6.12 µM in [6].

Regarding `COc1cccc2c1C(=O)c1c(O)c3c(c(O)c1C2=O)C[C@@](O)(C(=O)CO)C[C@@H]3O[C@H]1C[C@H](N)[C@H](O)[C@H](C)O1` [DOXORUBICIN], the IC50 in data set [3] was found to be 1.22 µM; in the data set with HepG2 [4] it was 0.87 µM; in the data set with MGC-803 [5], 1.19 µM; in data set [6] it was 1.45 µM.

In the case of `CC1=C(O)C(=O)C=C2C1=CC=C1[C@@]2(C)CC[C@@]2(C)[C@@H]3C[C@](C)(C(=O)NCCO)CC[C@]3(C)CC[C@]12C`, in data set [2], the log partition coefficient (logP) was 3.44. For the same molecule, the viability at 0.5 µM with SMMC-7721 [9] turned out to be 13.2%. Further, the IC50 in [3] was 0.3 µM; in [1], 0.11 µM; in the data set with HepG2 [4] it was 0.61 µM; with MGC-803 [5], 0.39 µM; in [6], 0.16 µM. The Activity with SMMC-7721 [10] came to 37.6%; in the data set with SMMC-7721 [11], 48%; in the data set on SMMC-7721 [12], 1.24%. For the same molecule, the results for the “Ratio IC50” value with HepG2 [7] and in the data set with MGC-803 [8] were 6.6 and 4, respectively.
